These results are taken from ChEMBL document CHEMBL4184251, “Potentiation of the activity of β-lactam antibiotics by farnesol and its derivatives” (Bioorg Med Chem Lett, 2018).

What all share (format): functional
In assay [1] the test system is Staphylococcus aureus. Nature of the assay: Potentiation of ampicillin-induced antimicrobial activity against methicillin-resistant Staphylococcus aureus NRS70 at 128 ug/ml (reference value: ampicillin alone MIC = 16 ug/ml).
Assay [2] concerns Staphylococcus aureus. The assay is described as follows: Potentiation of ampicillin-induced antimicrobial activity against methicillin-susceptible Staphylococcus aureus ATCC 29213 at 256 ug/ml relative to ampicillin alone.
For assay [3], the system named is Staphylococcus aureus. Nature of the assay: Potentiation of oxacillin-induced antimicrobial activity against methicillin-resistant Staphylococcus aureus NRS100 at 128 ug/ml (reference value: oxacillin alone MIC = >256 ug/ml).
For assay [4], the system named is Staphylococcus aureus. The assay is described as follows: Antimicrobial activity against methicillin-susceptible Staphylococcus aureus ATCC 29213 by micro-dilution method. The procedure, abridged:
(§1)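 Broth microdilution MIC in cation-adjusted Mueller-Hinton II medium supplemented with 1% Tween-80 (CAMHB-T), needed to disperse the farnesol-type compounds. Compounds tested from 2 to 2048 μg/mL.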
(Broth dilution looks for growth in wells or tubes with falling amounts of substance.)

In assay [5] the test system is Staphylococcus aureus. The assay is described as follows: Antimicrobial activity against methicillin-resistant Staphylococcus aureus NRS70 by micro-dilution method. The method in brief:
as §1

For assay [6], the system named is Staphylococcus aureus. Nature of the assay: Potentiation of oxacillin-induced antimicrobial activity against methicillin-resistant Staphylococcus aureus NRS70 at 128 ug/ml (reference value: oxacillin alone MIC = 32 ug/ml).
The subject of assay [7] is Staphylococcus aureus. Nature of the assay: Potentiation of ampicillin-induced antimicrobial activity against methicillin-susceptible Staphylococcus aureus ATCC 29213 at 256 ug/ml (reference value: ampicillin alone MIC = 0.5 ug/ml).
Assay [8] deals with Staphylococcus aureus. Nature of the assay: Potentiation of oxacillin-induced antimicrobial activity against methicillin-resistant Staphylococcus aureus NRS100 at 128 ug/ml by checkerboard assay. The procedure, abridged: (§2)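 Checkerboard combination of oxacillin with the farnesol-type compound. Synergy scored by the fractional inhibitory concentration index (FICI).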
Assay [9] has as its system Staphylococcus aureus. Nature of the assay: Potentiation of oxacillin-induced antimicrobial activity against methicillin-resistant Staphylococcus aureus NRS70 at 128 ug/ml by checkerboard assay. The method in brief: as §2
Assay [10] has as its system Staphylococcus aureus. Nature of the assay: Potentiation of ampicillin-induced antimicrobial activity against methicillin-resistant Staphylococcus aureus NRS123 at 256 ug/ml relative to ampicillin alone.
Assay [11] relates to Staphylococcus aureus. The assay is described as follows: Potentiation of ampicillin-induced antimicrobial activity against methicillin-resistant Staphylococcus aureus NRS100 at 128 ug/ml (reference value: ampicillin alone MIC = 16 ug/ml).
Assay [12] concerns Staphylococcus aureus. The assay is described as follows: Antimicrobial activity against methicillin-resistant Staphylococcus aureus NRS100 by micro-dilution method. The method in brief: as §1
Assay [13] has as its system Staphylococcus aureus. The assay is described as follows: Potentiation of ampicillin-induced antimicrobial activity against methicillin-resistant Staphylococcus aureus NRS70 at 128 ug/ml relative to ampicillin alone.
Assay [14] has as its system Staphylococcus aureus. The assay is described as follows: Potentiation of oxacillin-induced antimicrobial activity against methicillin-resistant Staphylococcus aureus NRS123 at 256 ug/ml relative to oxacillin alone.
The test system of assay [15] is Staphylococcus aureus. The assay is described as follows: Potentiation of ampicillin-induced antimicrobial activity against methicillin-resistant Staphylococcus aureus NRS123 at 256 ug/ml (reference value: ampicillin alone MIC = 12 ug/ml).
In assay [16] the test system is Staphylococcus aureus. The assay is described as follows: Potentiation of ampicillin-induced antimicrobial activity against methicillin-resistant Staphylococcus aureus NRS100 at 128 ug/ml relative to ampicillin alone.
Assay [17] concerns Staphylococcus aureus. The assay is described as follows: Antimicrobial activity against methicillin-resistant Staphylococcus aureus NRS123 by micro-dilution method. The method in brief: as §1
Assay [18] deals with Staphylococcus aureus. Nature of the assay: Potentiation of oxacillin-induced antimicrobial activity against methicillin-resistant Staphylococcus aureus NRS123 at 256 ug/ml (reference value: oxacillin alone MIC = 24 ug/ml).
The subject of assay [19] is Staphylococcus aureus. Nature of the assay: Potentiation of oxacillin-induced antimicrobial activity against methicillin-susceptible Staphylococcus aureus ATCC 29213 at 256 ug/ml relative to oxacillin alone.
Assay [20] has as its system Staphylococcus aureus. The assay is described as follows: Potentiation of oxacillin-induced antimicrobial activity against methicillin-susceptible Staphylococcus aureus ATCC 29213 at 256 ug/ml (reference value: oxacillin alone MIC = 0.4 ug/ml).
The subject of assay [21] is Staphylococcus aureus. Nature of the assay: Potentiation of oxacillin-induced antimicrobial activity against methicillin-resistant Staphylococcus aureus NRS70 at 128 ug/ml relative to oxacillin alone.

≈ marks a conversion by molar mass, not a printed value. Some results are limits rather than exact numbers.

Usually MIC stands for the lowest concentration found to suppress growth.

`CC(C)=CCC/C(C)=C/CC/C(C)=C/CN`: the MIC with Staphylococcus aureus [1] is 16 µg/mL; with Staphylococcus aureus [3], more than 256 µg/mL; against Staphylococcus aureus [4], 512 µg/mL (≈ 2310 µM); in the assay with Staphylococcus aureus [5], 256 µg/mL (≈ 1160 µM); with Staphylococcus aureus [6], 32 µg/mL; in the assay on Staphylococcus aureus [7], 0.2 µg/mL. Also, the MIC stood at 8 µg/mL in the assay on Staphylococcus aureus [11]; 256 µg/mL (≈ 1160 µM) against Staphylococcus aureus [12]; 1 µg/mL in the assay with Staphylococcus aureus [15]; 512 µg/mL (≈ 2310 µM) against Staphylococcus aureus [17]; 0.75 µg/mL in the assay on Staphylococcus aureus [18]; 0.5 µg/mL in the assay with Staphylococcus aureus [20]. Further, the “fold change (FC)” value in the assay on Staphylococcus aureus [2] is listed as 2.5; in the assay with Staphylococcus aureus [10] it was 12; with Staphylococcus aureus [13], 1; in the assay with Staphylococcus aureus [14] it was 32; with Staphylococcus aureus [16], 2; with Staphylococcus aureus [19] it was 0.8. For the same compound, in the assay with Staphylococcus aureus [21], the “fold change (FC)” value is 1. The “fractional inhibitory concentration index (FICI)” value with Staphylococcus aureus [8] and in the assay on Staphylococcus aureus [9] was 0.53 - 1.13 in each case.
